Laboratory results: PubChem BioAssay AID504382 (The Scripps Research Institute Molecular Screening Center, 2011)
The whole screen tested about 2,500 compounds, of which about 460 (18%) were called active.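 The calls were made as follows: active = mean activation above a cutoff of low control average plus 3 SD from the earlier screen (cut at about 12% in these data); inactive = the rest.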 These entries were drawn from the full list.

Test: compound fluorescence interference without thin filaments, confirmation, artefact control for cardiac RTF calcium sensitizer project, biochemical (AID 504382)
Settings: IANBD fluorescence interference counterscreen, buffer, EC20 Ca2+; at 7.2 µM; stronger effect = higher value; scaled: EC20 calcium 0, EC100 calcium 100
How it was run: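 Doses – one dose of 7.2 µM, 0.7% DMSO · Buffer or medium – MOPS/KCl/MgCl2/EGTA/NTA/DTT buffer, pH 7.2 · Probe or stimulus – Ca2+ fixed at EC20, 0.472 mM · Measured by – fluorescence intensity, excitation 480 nm, emission 540 nm · Read-out – fluorescence interference versus control range · Timing – 15 min compound exposure at 25 °C · Replication – triplicate wells per compound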
With `Cc1ccc(NC(=O)/C(C#N)=C/c2ccc(C)s2)c(C)c1` the fluorescence artifact activation was 0.06% (inactive).
In the case of `O=C1c2cccc3c(N4CCCCC4)ccc(c23)C(=O)N1CCO`, the fluorescence artifact activation is reported as 42.3% (active).
With `CC1CCN(c2ccc3c(c2)S(=O)(=O)c2cccc(C(=O)NCc4cccc(F)c4)c2C3=O)CC1` the fluorescence artifact activation was 0.09% (inactive).
With `Cc1nc2oc(C(=O)c3ccccc3)c(N)c2c2c1COC(C)(C)C2` the fluorescence artifact activation was 233% (active).
In the case of `CCC[C@@H](CN1CCC[C@H]1CN1C(N)=NC[C@@H]1Cc1ccccc1)N1C[C@@H](Cc2ccccc2)N(CCCC2CCCC2)C1=N`, the fluorescence artifact activation is reported as 7.46% (inactive).
With `CCC(=O)Nc1ccc2c(c1)nc(CCN1CCN(C)CC1)n2C` the fluorescence artifact activation was 20.2% (active).
In the case of `COc1cc2c(cc1NC(=O)COC(=O)/C=C/c1ccc([N+](=O)[O-])cc1)oc1ccccc12`, the fluorescence artifact activation is reported as 796% (active).
In the case of `COc1cc(C(=O)Oc2ccccc2/C=N/NC(=O)c2ccc(Cl)cc2)cc(OC)c1OC`, the fluorescence artifact activation is reported as 11.5% (inactive).
For `CCC(CO)[n+]1c(C)cc(/C=C2\Sc3ccccc3N2Cc2ccccc2)cc1C` (configuration not stated), the fluorescence artifact activation was 0.01% (inactive).
For `CCOC(=O)Cc1csc(N(C)C)n1`, the fluorescence artifact activation was 0.08% (inactive).
With `CN1CCN(CCOc2ccc(Cc3ccccc3)cc2)CC1` the fluorescence artifact activation was 0.23% (inactive).
For `C=C[C@@](C)(O)CC[C@@H]1[C@@]2(C)CCCC(C)(C)[C@@H]2CC[C@@]1(C)O`, the fluorescence artifact activation was 0.16% (inactive).
In the case of `Cn1nc(C(F)(F)F)c(-c2ccc(Br)cc2)c1NC(=O)c1ccco1`, the fluorescence artifact activation is reported as 0.14% (inactive).
In the case of `COc1ccc(C2c3ccc(O)cc3Oc3ncn(Cc4ccco4)c(=N)c32)cc1` (configuration not stated), the fluorescence artifact activation is reported as 0.14% (inactive).
With `CCOc1ccc(C2C(C#N)=C(N)SC(N)=C2C#N)c(OCC)c1` the fluorescence artifact activation was 0.05% (inactive).
For `Cc1ccc(-n2nc(C)c(=O)c(-c3ccccc3)c2NC(=O)c2cccs2)cc1`, the fluorescence artifact activation was 1.25% (inactive).
With `CCN1CC=C2C(C#N)=C(N)C(C#N)(C#N)C(CCc3ccccc3)C2C1` (configuration not stated) the fluorescence artifact activation was 0.03% (inactive).
For `O=C(NCc1ccc(OC(F)(F)F)cc1)c1cccc2c1C(=O)c1ccc(N3CCCCC3)cc1S2(=O)=O`, the fluorescence artifact activation was 0.89% (inactive).
With `Cn1nc([N+](=O)[O-])c(C(C#N)c2ccccn2)c(Cl)c1=O` (configuration not stated) the fluorescence artifact activation was -0.03% (inactive).
With `COc1ccc(NC(=O)C(c2ccc(C)cc2)N(C)C(=O)Cc2cccs2)cc1` (configuration not stated) the fluorescence artifact activation was 0.03% (inactive).
In the case of `CN(C)/C=C/C(=O)c1ccc(Br)s1`, the fluorescence artifact activation is reported as 0.3% (inactive).
For `Cc1cccc(CN2C(=O)N/C(=C/c3ccc(C)s3)C2=O)c1`, the fluorescence artifact activation was 0.03% (inactive).
In the case of `CCn1c(O)c(/C=N/N=C/c2ccc(OC)cc2)c2cc(C3=NNC(=O)CC3)ccc21`, the fluorescence artifact activation is reported as 5.84% (inactive).
For `N#C/C(=C\c1ccc(-c2ccc(F)cc2)o1)C(=O)Nc1nc(-c2cccs2)cs1`, the fluorescence artifact activation was 15.1% (active).
With `Cc1cccc(NC(=O)CSc2nnc(CSc3nc(C)cc(C)n3)n2Cc2ccco2)c1` the fluorescence artifact activation was 1.92% (inactive).
In the case of `COc1ccc(/C=C2\CC/C(=C\c3ccc(OC)cc3OC)C2=O)c(OC)c1`, the fluorescence artifact activation is reported as 9.84% (inactive).
With `COc1ccc(OC)c(NC(=O)c2cc(S(=O)(=O)N(C)C)ccc2N2CCCC2)c1` the fluorescence artifact activation was 0.05% (inactive).
With `Cc1cc(C)c(C#N)c(SCc2nnc(-c3ccccc3)o2)n1` the fluorescence artifact activation was 14.5% (active).
With `OCC[n+]1ccc(/C=C/c2c[nH]c3ccccc23)cc1` the fluorescence artifact activation was 0% (inactive).
In the case of `CCC(=O)N1CCC2(CC1)Oc1ccc(Cl)cc1C(=O)C21CC(c2cccnc2)=NO1` (configuration not stated), the fluorescence artifact activation is reported as 5.01% (inactive).
For `CCC(=Cc1ccccc1OC)c1ccncc1`, the fluorescence artifact activation was 3.06% (inactive).
For `Cc1ccc(Cn2nc(C)c(NC(=O)C3(C)CC3(Br)Br)c2C)cc1` (configuration not stated), the fluorescence artifact activation was 6.32% (inactive).
In the case of `Cc1cc[n+](-c2[nH]c(=O)sc2/C=N/NC([S-])=Nc2ccccc2)cc1C`, the fluorescence artifact activation is reported as 0.4% (inactive).
For `CCOC(=O)/C(=C\c1ccc(N2CCC(c3ccccc3)=N2)cc1)C(C)=O`, the fluorescence artifact activation was -0.05% (inactive).
For `CCN(c1ccc(N=Cc2c(O)n(Cc3ccc(OC)cc3)c(=O)c3ccccc23)cc1)C(C)C`, the fluorescence artifact activation was 2.13% (inactive).
With `CCN(C(=O)c1cc2ccccc2oc1=O)c1ccccc1` the fluorescence artifact activation was 1.56% (inactive).
With `COc1ccccc1NC(=O)COC(=O)c1cnc(C)cn1` the fluorescence artifact activation was 14.7% (active).
In the case of `CN1CCc2c(sc3c2C(=O)NC(c2ccco2)N3)C1` (configuration not stated), the fluorescence artifact activation is reported as 0.18% (inactive).
For `O=C(Nc1ccccc1-c1ccccc1)c1ccc(Cl)c([N+](=O)[O-])c1`, the fluorescence artifact activation was 8.22% (inactive).
In the case of `Cc1nc(NC(=O)C(Cl)Cl)sc1C(=O)N(C)C`, the fluorescence artifact activation is reported as 0.56% (inactive).
For `Cn1c(=O)cc(SCC(=O)NCC2COc3ccccc3O2)c2ccccc21` (configuration not stated), the fluorescence artifact activation was 0.03% (inactive).
In the case of `COCCn1c(C)cc(C(=O)COC(=O)c2ccc(Cl)c(S(N)(=O)=O)c2)c1C`, the fluorescence artifact activation is reported as 3.98% (inactive).
In the case of `Cc1cc2nc3c(=O)n(C4CCCCC4)c(=O)[nH]c3nc2cc1N`, the fluorescence artifact activation is reported as 9.65% (inactive).
For `CCCCN(C(=O)c1ccc([N+](=O)[O-])o1)c1c(N)n(CCCC)c(=O)[nH]c1=O`, the fluorescence artifact activation was -0.06% (inactive).
For `CC(=O)Oc1ccc(NC(=O)Cc2ccccc2)c(C(=O)O)c1`, the fluorescence artifact activation was 4.96% (inactive).
With `CCOC(=O)/C(=C\c1c[nH]c2ccccc12)NC(C)=O` the fluorescence artifact activation was 7.92% (inactive).
In the case of `N#CC1=C(N)Oc2cc(O)c(Cl)cc2C1c1ccccc1F` (configuration not stated), the fluorescence artifact activation is reported as 54.3% (active).
For `CCOCCCn1c(=NC(=O)c2cccs2)c(C#N)cc2c(=O)n3cccc(C)c3nc21`, the fluorescence artifact activation was 1.11% (inactive).
With `CC(C)C(=O)c1cc2c(cc1NC(=O)c1ccccc1)OCCO2` the fluorescence artifact activation was 0.02% (inactive).
With `COCCn1c(-c2ccc(C)cc2)nc2oc3cc(OC)ccc3c(=O)c2c1=O` the fluorescence artifact activation was 0.27% (inactive).
For `CCOC(=O)COn1c(=O)c(-c2cc3ccccc3o2)[n+]([O-])c2ccccc21`, the fluorescence artifact activation was -0.09% (inactive).
In the case of `O=C(NCCc1ccccc1)c1ccc(Cl)nc1`, the fluorescence artifact activation is reported as 5.54% (inactive).
For `CCOc1cc(C2C(C#N)=C(N)OC(C)=C2C(C)=O)cc(Br)c1O` (configuration not stated), the fluorescence artifact activation was 37.6% (active).
For `NC(=O)c1c(NC(=O)c2ccccc2)sc2c1CCN(Cc1ccccc1)C2`, the fluorescence artifact activation was 37.1% (active).
In the case of `Cc1ccc(-c2nc3ncccn3c2Nc2ccc3c(c2)OCCO3)o1`, the fluorescence artifact activation is reported as 73.3% (active).
With `COC(=O)CN1C(=S)N(c2ccc(OC)cc2)C(=O)/C1=C/c1ccc(N2CCOCC2)cc1` the fluorescence artifact activation was -0.04% (inactive).
In the case of `O=c1ccc2c(-c3ccccc3)c3ccc(O)cc3oc-2c1`, the fluorescence artifact activation is reported as 12.3% (active).
With `O=C(CCN1C(=O)/C(=C/c2ccccc2)SC1=S)NNC(=O)c1cccnc1` the fluorescence artifact activation was 0.24% (inactive).
For `CCOc1ccc(CCNC(=O)C2CCCN(S(=O)(=O)N3CCOCC3)C2)cc1OCC` (configuration not stated), the fluorescence artifact activation was -0.05% (inactive).
For `CC(=O)/C(C=Nc1noc(C)c1Br)=C(\C)O`, the fluorescence artifact activation was 11.4% (inactive).
For `O=C1CCC[C@@H]2Cc3nc4ccc(O)cc4cc3[C@@H]3CCN1[C@H]23`, the fluorescence artifact activation was 1.03% (inactive).
For `Nc1ccc2nc(-c3ccccc3)cnc2c1`, the fluorescence artifact activation was 26.1% (active).
